Reference: ChEMBL document CHEMBL1153955, “Indolylarylsulfones bearing natural and unnatural amino acids. Discovery of potent inhibitors of HIV-1 non-nucleoside wild type and resistant mutant strains reverse transcriptase and coxsackie B4 virus” (J Med Chem, 2009)

Tests used:
[1] = system: Mammalian orthoreovirus 1; experiment: Antiviral activity against Reovirus 1 in african green monkey Vero cells assessed as protection against virus-induced cytopathicity; assay type: functional, organism-based; conditions: Mammalian orthoreovirus 1, Vero
Summary of the method: (§1)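 Confluent cell monolayers inoculated with 100 CCID₅₀ virus. After 1-2 h adsorption, residual virus removed and cultures incubated with varying compound concentrations. Cytopathicity scored once it reached completion in untreated infected controls. EC₅₀ = dose reducing virus-induced cytopathogenicity by 50%.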

[2] = Cytotoxicity against feline CRFK cells by MTS assay; assay type: cell-based, Felis catus; conditions: cat
[3] = Cytotoxicity against human HeLa cells assessed as drug level causing microscopically detectable alteration of normal cell morphology after 3 days; assay type: cell-based
Summary of the method: (§2)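 Serial compound dilutions added to confluent HeLa or Vero monolayers. MCC = minimum concentration causing microscopically detectable alteration of cell morphology after 3 days of incubation.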

[4] = Antiproliferative activity against human Molt4/C8 cells after 3 days; assay type: cell-based; conditions: MOLT-4, 72 h
Summary of the method: (§3)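 Cells seeded at 5 × 10⁴ to 7.5 × 10⁴ cells/200 µL with or without serial compound dilutions; incubated at 37 °C for 2 days (L1210) or 3 days (Molt4/C8, CEM). Cell numbers counted with a Coulter counter. CC₅₀ = concentration reducing proliferation by 50% versus untreated controls, read from plots of cell number (% of control) against concentration. Means of at least two independent experiments.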

[5] = system: Human immunodeficiency virus 2; experiment: Antiviral activity against HIV2 ROD in human CEM cells assessed as protection against virus-induced cytopathicity after 4 days; assay type: functional, organism-based; conditions: Human immunodeficiency virus 2, ROD, CCRF-CEM, 96 h
Summary of the method: (§4)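 CEM cells (~3 × 10⁵ cells/mL) infected with ~100 CCID₅₀ per mL of HIV-1 (IIIB) or HIV-2 (ROD), then seeded into wells containing compound dilutions. After 4 days at 37 °C, syncytium (giant cell) formation was examined microscopically. EC₅₀ = concentration protecting CEM cells from HIV cytopathicity by 50%.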

[6] = biological target: Human immunodeficiency virus type 1 reverse transcriptase (Human immunodeficiency virus 1, UniProt Q72547, Y181I); experiment: Inhibition of HIV1 reverse transcriptase p66/p51 Y181I mutant; conditions: read-out: IC50
Summary of the method: (§5)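 Substrate was 0.5 µg poly(rA)/oligo(dT) 10:1 (0.3 µM 3′-OH ends) with 10 µM [³H]dTTP, at 37 °C. Acid-precipitable radioactivity was counted on GF/C filters after TCA washes.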

[7] = Cytotoxicity against MDCK cells assessed as drug level causing microscopically detectable alteration of normal cell morphology; assay type: cell-based, Canis lupus familiaris; conditions: dog
[8] = system: Vesicular stomatitis virus; experiment: Antiviral activity against VSV in human HEL cells assessed as protection against virus-induced cytopathicity; assay type: functional, organism-based
[9] = system: Respiratory syncytial virus; experiment: Antiviral activity against RSV Long in human HeLa cells assessed as protection against virus-induced cytopathicity; assay type: functional, organism-based; summary of the method: as §1
Influenza A virus [10] = experiment: Antiviral activity against influenza H1N1 virus in MDCK cells assessed as reduction of virus-induced cytopathicity by MTS method; assay type: functional, organism-based; conditions: Influenza A virus, H1N1, MDCK
Influenza B virus [11] = experiment: Antiviral activity against influenza B virus in MDCK cells assessed as reduction of virus-induced cytopathicity by visual cytopathic effect scoring method; assay type: functional, organism-based
Punta Toro virus = experiment: Antiviral activity against Punta Toro virus in african green monkey Vero cells assessed as protection against virus-induced cytopathicity; assay type: functional, organism-based; summary of the method: as §1
Human respirovirus 3 = experiment: Antiviral activity against Parainfluenza virus type 3 in african green monkey Vero cells assessed as protection against virus-induced cytopathicity; assay type: functional, organism-based; conditions: Human respirovirus 3, Vero; summary of the method: as §1
Vaccinia virus = experiment: Antiviral activity against Vaccinia virus Lederle in human HEL cells assessed as protection against virus-induced cytopathicity; assay type: functional, organism-based; conditions: Orthopoxvirus vaccinia
[12] = system: Vesicular stomatitis virus; experiment: Antiviral activity against VSV in human HeLa cells assessed as protection against virus-induced cytopathicity; assay type: functional, organism-based
Coxsackievirus B4 [13] = experiment: Antiviral activity against Coxsackievirus B4 in african green monkey Vero cells assessed as protection against virus-induced cytopathicity; assay type: functional, organism-based; conditions: Enterovirus B; summary of the method: as §1
CCRF-CEM = experiment: Antiproliferative activity against human CEM cells after 3 days; assay type: cell-based; conditions: 72 h; summary of the method: as §3
[14] = Cytotoxicity against african green monkey Vero cells assessed as drug level causing microscopically detectable alteration of normal cell morphology after 3 days; assay type: cell-based; conditions: chlorocebus sabaeus; summary of the method: as §2
Sindbis virus = experiment: Antiviral activity against Sindbis virus in african green monkey Vero cells assessed as protection against virus-induced cytopathicity; assay type: functional, organism-based; summary of the method: as §1
Influenza A virus [15] = experiment: Antiviral activity against influenza H1N1 virus in MDCK cells assessed as reduction of virus-induced cytopathicity by visual cytopathic effect scoring method; assay type: functional, organism-based
Human alphaherpesvirus 1 [16] = experiment: Antiviral activity against HSV1 KOS in human HEL cells assessed as protection against virus-induced cytopathicity; assay type: functional, organism-based; conditions: Human alphaherpesvirus 1, KOS
Human alphaherpesvirus 1 [17] = experiment: Antiviral activity against thymidine kinase deficient and acyclovir resistant HSV1 KOS in human HEL cells assessed as protection against virus-induced cytopathicity; assay type: functional, organism-based; conditions: Human alphaherpesvirus 1, KOS
[18] = biological target: Human immunodeficiency virus type 1 reverse transcriptase (Human immunodeficiency virus 1, UniProt Q72547, K103N); experiment: Inhibition of HIV1 reverse transcriptase p66/p51 K103N mutant; conditions: read-out: IC50; summary of the method: as §5
Feline coronavirus = experiment: Antiviral activity against Feline coronavirus in feline […] cells assessed as inhibition of virus-induced cytopathicity; assay type: functional, organism-based; conditions: Alphacoronavirus 1
L1210 = experiment: Antiproliferative activity against mouse L1210 cells after 2 days; assay type: cell-based; conditions: L1210, 48 h; summary of the method: as §3
[19] = Cytotoxicity against human HEL cells assessed as drug level causing microscopically detectable alteration of normal cell morphology after 3 days; assay type: cell-based
Influenza A virus H3N2 [20] = experiment: Antiviral activity against influenza H3N2 virus in MDCK cells assessed as reduction of virus-induced cytopathicity by visual cytopathic effect scoring method; assay type: functional, organism-based
[21] = Cytotoxicity against MDCK cells by MTS assay; assay type: cell-based, Canis lupus familiaris; conditions: dog
[22] = biological target: Human immunodeficiency virus type 1 reverse transcriptase (Human immunodeficiency virus 1, UniProt Q72547, L100I); experiment: Inhibition of HIV1 reverse transcriptase p66/p51 L100I mutant; conditions: read-out: IC50; summary of the method: as §5
Felid alphaherpesvirus 1 = experiment: Antiviral activity against Feline herpesvirus in feline […] cells assessed as inhibition of virus-induced cytopathicity; assay type: functional, organism-based
[23] = biological target: Human immunodeficiency virus type 1 reverse transcriptase (Human immunodeficiency virus 1, UniProt Q72547); experiment: Inhibition of HIV1 reverse transcriptase p66/p51; conditions: read-out: IC50
Influenza A virus H3N2 [24] = experiment: Antiviral activity against influenza H3N2 virus in MDCK cells assessed as reduction of virus-induced cytopathicity by MTS method; assay type: functional, organism-based
[25] = system: Human immunodeficiency virus 1; experiment: Antiviral activity against HIV1 3B in human CEM cells assessed as protection against virus-induced cytopathicity after 4 days; assay type: functional, organism-based; conditions: Human immunodeficiency virus 1, 3B, CCRF-CEM, 96 h; summary of the method: as §4
Influenza B virus [26] = experiment: Antiviral activity against influenza B virus in MDCK cells assessed as reduction of virus-induced cytopathicity by MTS method; assay type: functional, organism-based
Human alphaherpesvirus 2 = experiment: Antiviral activity against HSV2 G in human HEL cells assessed as protection against virus-induced cytopathicity; assay type: functional, organism-based; conditions: Human alphaherpesvirus 2, strain G; summary of the method: as §1
Coxsackievirus B4 [27] = experiment: Antiviral activity against Coxsackievirus B4 in human HeLa cells assessed as protection against virus-induced cytopathicity; assay type: functional, organism-based; conditions: Enterovirus B; summary of the method: as §1

SMILES	EC50 [1]	CC50 [2]	MCC at 72 h [3]	IC50 [4]	EC50 [5]	IC50 [6]	MCC [7]	EC50 [8]	EC50 [9]	EC50 (Influenza A virus [10])	EC50 (Influenza B virus [11])	EC50 (Punta Toro virus)	EC50 (Human respirovirus 3)	EC50 (Vaccinia virus)	EC50 [12]	EC50 (Coxsackievirus B4 [13])	IC50 (CCRF-CEM)	MCC at 72 h [14]	EC50 (Sindbis virus)	EC50 (Influenza A virus [15])	further results
Cc1cc(C)cc(S(=O)(=O)c2c(C(=O)NC(C)C(N)=O)[nH]c3ccc(Br)cc23)c1 (stereo not drawn)	> 4 µM	9.2 µM	20 µM	8.7 µM	> 10 µM	1.81 µM	4 µM	> 4 µM	4 µM	> 800 µM	> 800 µM	> 4 µM	> 4 µM	> 4 µM	> 4 µM	> 4 µM	10 µM	20 µM	> 4 µM	> 800 µM	EC50 (Human alphaherpesvirus 1 [16]): > 4 µM; EC50 (Human alphaherpesvirus 1 [17]): > 4 µM; IC50 [18]: 0.509 µM; EC50 (Feline coronavirus): > 4 µM; IC50 (L1210): 10 µM; MCC at 72 h [19]: 20 µM; EC50 (Influenza A virus H3N2 [20]): > 800 µM; CC50 [21]: 1.7 µM; IC50 [22]: 0.041 µM; EC50 (Felid alphaherpesvirus 1): > 4 µM; IC50 [23]: 0.016 µM; EC50 (Influenza A virus H3N2 [24]): > 800 µM; EC50 [25]: 0.0019 µM; EC50 (Influenza B virus [26]): > 800 µM; EC50 (Human alphaherpesvirus 2): > 4 µM; EC50 (Coxsackievirus B4 [27]): 2 µM
Cc1cc(C)cc(S(=O)(=O)c2c(C(=O)NCCC(N)=O)[nH]c3ccc(Br)cc23)c1	> 20 µM	15.6 µM	≥ 20 µM	25 µM	23 µM	8.57 µM	20 µM	> 4 µM	≥ 20 µM	> 4 µM	> 4 µM	> 20 µM	> 20 µM	> 4 µM	> 20 µM	16 µM	36 µM	100 µM	> 20 µM	> 4 µM	EC50 (Human alphaherpesvirus 1 [16]): > 4 µM; EC50 (Human alphaherpesvirus 1 [17]): > 4 µM; IC50 [18]: 0.42 µM; EC50 (Feline coronavirus): > 4 µM; IC50 (L1210): 46 µM; MCC at 72 h [19]: 20 µM; EC50 (Influenza A virus H3N2 [20]): > 4 µM; CC50 [21]: 8.5 µM; IC50 [22]: 0.169 µM; EC50 (Felid alphaherpesvirus 1): > 4 µM; IC50 [23]: 0.086 µM; EC50 (Influenza A virus H3N2 [24]): > 4 µM; EC50 [25]: 0.0011 µM; EC50 (Influenza B virus [26]): > 4 µM; EC50 (Human alphaherpesvirus 2): > 4 µM; EC50 (Coxsackievirus B4 [27]): 11 µM
Cc1cc(C)cc(S(=O)(=O)c2c(C(=O)NCC(N)=O)[nH]c3ccc(Cl)c(F)c23)c1	> 20 µM	71 µM	100 µM	34 µM	> 10 µM	2.46 µM	20 µM	> 20 µM	16 µM	> 4 µM	> 4 µM	> 20 µM	> 20 µM	> 20 µM	> 20 µM	> 20 µM	31 µM	> 100 µM	> 20 µM	> 4 µM	EC50 (Human alphaherpesvirus 1 [16]): > 20 µM; EC50 (Human alphaherpesvirus 1 [17]): > 20 µM; IC50 [18]: 1.04 µM; EC50 (Feline coronavirus): > 20 µM; IC50 (L1210): 53 µM; MCC at 72 h [19]: 100 µM; EC50 (Influenza A virus H3N2 [20]): > 4 µM; CC50 [21]: 7.6 µM; IC50 [22]: 0.319 µM; EC50 (Felid alphaherpesvirus 1): > 20 µM; IC50 [23]: 0.025 µM; EC50 (Influenza A virus H3N2 [24]): > 4 µM; EC50 [25]: 0.0031 µM; EC50 (Influenza B virus [26]): > 4 µM; EC50 (Human alphaherpesvirus 2): > 20 µM; EC50 (Coxsackievirus B4 [27]): 9 µM
